Source: article PMC3085951 (Journal of controlled release : official journal of the …, 2011)
pKd: −log10 of the molar value. Peptide text beside a SMILES is read from it.

Target: MT1-160p (Homo sapiens, UniProt P50281)
Assay: Phage ELISA, apparent Kd of phage-displayed peptide with MT1-160p
Format: binding
Procedure, shortened: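 MT1-160p (MT1-MMP residues 160–174) coated at 100 µg/ml in carbonate buffer pH 9.6, 4°C overnight, then blocked with 1% BSA/PBS. Selected phages bound 2 h at 37°C, then PBST washes. Mouse anti-M13 (1:1000) 1 h at 37°C, then HRP goat anti-mouse (1:2500). TMB 30 min at 37°C in the dark, stopped with 2 M H2SO4, A450. Coated wells without phage served as blanks.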

CC(C)C[C@H](NC(=O)[C@H](Cc1ccccc1)NC(=O)[C@@H](NC(=O)[C@H](CCCCN)NC(=O)[C@@H](NC(=O)[C@H](CC(N)=O)NC(=O)[C@H](Cc1c[nH]cn1)NC(=O)[C@H](CC(C)C)NC(=O)[C@H](Cc1c[nH]cn1)NC(=O)[C@H](CCCCN)NC(=O)[C@H](Cc1c[nH]c2ccccc12)NC(=O)[C@@H](N)Cc1c[nH]cn1)[C@@H](C)O)[C@@H](C)O)C(=O)O [MT1-AF7p] (H-HWKHLHNTKTFL-OH)
pKd: 10.12
